Bioassay records as filed in PubChem BioAssay.
Only some compounds are listed: those with a hit (about 2.2% of all), similar ones and a draw of the others.
M1 ag = human M1 muscarinic receptor agonists, primary screen, Fluo-8 calcium fluorescence, CHO-K1 cells, HTS; Muscarinic acetylcholine receptor M1 (Homo sapiens), P11229; CHO-K1 hM1, agonist mode; 0% DMSO, 100% acetylcholine EC100; activation, % at 3 µM; 360,000 tested, 0.33% active; AID 588814, 2011;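 active = activation above the run's mean compound activation plus 3 SD, cut at about 16% in these data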;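 note: peak over basal fluorescence ratio within a 140 s kinetic read after compound addition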
M5 PAM = human M5 muscarinic receptor positive allosteric modulators, primary screen, CHO-K1 cells, Fluo-8 calcium fluorescence; Muscarinic acetylcholine receptor M5 (Homo sapiens), P08912; AID 624038, 2012; CHO-K1 hM5, ACh EC20 PAM; 0% = ACh EC20, 100% = ACh EC100; 360,000 tested, 0.3% active; activation, % at 3 µM;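 active = activation above the run cutoff, the mean activation of all test compounds plus 3 SD, cut at about 18% in these data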
Target sequence (P08912 whole entry, looked up): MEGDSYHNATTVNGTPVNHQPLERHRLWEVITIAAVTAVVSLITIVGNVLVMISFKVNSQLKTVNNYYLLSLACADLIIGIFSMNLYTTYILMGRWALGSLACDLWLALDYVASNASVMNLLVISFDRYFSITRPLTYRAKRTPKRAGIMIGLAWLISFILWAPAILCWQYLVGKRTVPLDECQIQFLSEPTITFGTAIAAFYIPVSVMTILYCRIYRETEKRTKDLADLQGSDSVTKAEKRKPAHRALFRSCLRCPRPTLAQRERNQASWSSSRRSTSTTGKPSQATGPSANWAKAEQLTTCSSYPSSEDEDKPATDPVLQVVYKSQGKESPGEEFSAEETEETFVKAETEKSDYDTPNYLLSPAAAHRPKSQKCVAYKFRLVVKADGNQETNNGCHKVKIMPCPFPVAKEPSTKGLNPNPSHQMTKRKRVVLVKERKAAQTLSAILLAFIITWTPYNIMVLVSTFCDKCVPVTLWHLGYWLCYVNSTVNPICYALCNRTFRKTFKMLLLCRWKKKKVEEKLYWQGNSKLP
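system = human M5 receptor in CHO-K1 cells | reagent = EC20 acetylcholine as agonist stimulus | compound dosing = single-point, 3 µM nominal | incubation = Fluo-8 loading 80 min at 37 °C plus 30 min room temperature | detection = Fluo-8 calcium dye fluorescence, kinetic read | benchmarks = low control EC20 acetylcholine (0%), high control EC100 acetylcholine (100%)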
M5 ag = human M5 muscarinic receptor agonists, primary screen, CHO-K1 cells, Fluo-8 calcium fluorescence. Muscarinic acetylcholine receptor M5 (Homo sapiens), P08912. CHO-K1 hM5 cells; 0% DMSO wells, 100% maximal acetylcholine response. activation, % at 3 µM. 360,000 tested, 0.19% active. AID 624037, 2012;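 active = activation above the run's mean over test compounds plus 3 SD, cut at about 23% in these data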;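 note: signal is peak over basal fluorescence ratio across the kinetic read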
CHRM1 antagonist = human M1 muscarinic receptor antagonists, primary screen, CHO-K1 cells, Fluo-8 calcium fluorescence, 1536-well | Muscarinic acetylcholine receptor M1 (Homo sapiens), P11229 | CHO-K1 hM1, ACh EC80 antagonist | inhibition, % at 3 µM | 360,000 tested, 1.3% active | AID 588852, 2011;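 active = percent inhibition above its own plate's cutoff, namely the mean of that plate's compound wells plus 3 SD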;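 note: peak over basal fluorescence ratio during 140 s after agonist addition; 0% = ACh EC80 plus DMSO and 100% = DMSO alone without agonist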
CHRM1 PAM = human M1 muscarinic receptor positive allosteric modulators, primary screen, CHO-K1 cells, Fluo-8 calcium fluorescence, 1536-well | Muscarinic acetylcholine receptor M1 (Homo sapiens), P11229 | 360,000 tested, 0.088% active | CHO-K1 hM1, ACh EC20; 0% = ACh EC20, 100% = maximal ACh | activation, % at 3 µM; in the data active = activation above about 19%, passing the limit was not always enough
M5 antag = human M5 muscarinic receptor antagonists, primary screen, CHO cells, Fluo-8 calcium fluorescence | CHO-hM5 cells, ACh EC80 | Muscarinic acetylcholine receptor M5 (Homo sapiens), P08912 | inhibition, % at 3 µM | AID 624040, 2012 | 360,000 tested, 0.59% active;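 active = inhibition above a per-plate cutoff, the mean of that plate's test compounds plus 3 SD, cut at about 27% in these data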;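 note: 0% = acetylcholine EC80 with DMSO and 100% = DMSO without agonist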
An asterisk follows results filed as active; . = no result shown.

SMILES | M1 ag | M5 PAM | M5 ag | CHRM1 antagonist | CHRM1 PAM | M5 antag
COc1ccc(C2CC2C(C)=O)cc1 (stereo unspecified) | -3 | 5 | 0 | -6 | 9 | -23
CC(=O)c1ccc(NC(=O)CN2C(=O)NC(C)(C3CCCCC3)C2=O)cc1 (stereo unspecified) | -3 | 0 | 2 | 4 | -2 | 8
COc1ccc(N2C(=O)[C@@H]3[C@H](C2=O)[C@H]2c4ccccc4C=CN2[C@@H]3C(=O)Nc2ccccc2)cc1 | 50* | 1 | -1 | 10 | -8 | 0
O=C(Nc1ccc2nc(-c3ccccc3)[nH]c2c1)c1ccco1 | -1 | -12 | 0 | -5 | 6 | 4
CCOC(=O)C1CCCN(CCC(=O)Nc2cccc(F)c2)C1 (stereo unspecified) | 7 | -5 | -5 | 9 | -13 | 0
CCOC(=O)c1c(NC(=O)CN2C(=O)NC(C)(c3ccc(OC(F)F)cc3)C2=O)sc(C)c1C (stereo unspecified) | 18* | 4 | 15 | 14 | 13 | 17
Cc1ccc(S(=O)(=O)N2CCN(C(=O)COC(=O)CCOc3ccc(C(C)(C)C)cc3)CC2)cc1 | 3 | -5 | 1 | 34* | -11 | 9
CCCCn1c(N)c(N(C)C(=O)c2cn(-c3ccccc3)nc2-c2ccccc2)c(=O)[nH]c1=O | -5 | -1 | 0 | -11 | 7 | 1
COC(=O)c1ccc(CN2CCC(Oc3cccc(C(=O)N4CCOCC4)c3)CC2)cc1 | 18* | -13 | -7 | 84* | -18 | 67*
COc1cc(-c2nc(C(=O)NCC3CCCO3)cc3c2[nH]c2ccccc23)cc(OC)c1OC (stereo unspecified) | -3 | -19 | 4 | 11 | -12 | 9
CN(C)CC(=O)N1c2ccccc2Sc2ccc(Cl)cc21 | -10 | -19 | -10 | 99* | -28 | 95*
COc1ccc(NC2CCCN(C(=O)c3ccc(C)c(N4CCNC4=O)c3)C2)cc1 (stereo unspecified) | -4 | -1 | -6 | 1 | 1 | 1
CN(C)c1nc(N)c2ncc(=S)[nH]c2n1 | -6 | 1 | 3 | -7 | 9 | -17
CCCCc1nc2cc(C(=O)NCc3ccccn3)ccc2o1 | 0 | 1 | -4 | 8 | 0 | 10
COCCn1c(SCC(=O)Nc2ccc(OC)c(S(N)(=O)=O)c2)nc2ccccc21 | -6 | 4 | 3 | -1 | 8 | 9
CC1(c2ccc(OC(F)F)cc2)NC(=O)N(CC(=O)Nc2ccc(OC(F)F)cc2)C1=O (stereo unspecified) | 36* | 7 | 27* | 29* | -3 | 22
Cc1cc2nc3n(c2cc1C)CC1CC(C(=O)NCc2cccc(C(F)(F)F)c2)N(C)C31 (stereo unspecified) | -9 | 5 | 0 | 3 | -2 | -5
C(=C\c1ccccc1)/CN1CCN(C(c2ccnc3ccccc23)c2nnnn2C2CCCC2)CC1 (stereo unspecified) | -6 | -22 | -8 | 70* | -26 | 86*
Cc1ccc(NC(=O)CNC(=O)c2ccc(Oc3ccccc3)cc2)nc1 | -2 | 0 | 2 | -7 | 5 | -7
CCOc1ccc(-n2c(-c3ccccc3)c[n+]3c2CCC3)cc1 | -5 | 2 | -12 | 38* | -15 | 8
O=C1N[C@@H](c2ccccc2)COC(=O)[C@@H](Cc2ccc(F)cc2)C/C=C\C[C@@H]1CC(=O)N(CCO)Cc1ccccc1 | 4 | -31 | 15 | 32 | -19 | 10
Nc1nonc1NN=C1CCCCC1 | 2 | 21* | 3 | -6 | 13 | -16
Cn1c(N)c(C(=O)COC(=O)CNS(=O)(=O)c2ccc(Cl)c(Cl)c2)c(=O)n(C)c1=O | -11 | -5 | -4 | -1 | 2 | 1
COc1ccc(OCc2cc(C(=O)NCCN3CCCc4ccccc43)no2)c(Cl)c1 | -5 | -7 | -4 | 53* | -22 | 7
COc1ccc(/C=C2/C(=O)ON=C2c2ccccc2)cc1OC | 2 | 23* | 0 | -15 | 14 | -11
SMILES | M1 ag | M5 PAM | M5 ag | CHRM1 antagonist | CHRM1 PAM | M5 antag
Cc1nc2sccn2c(=O)c1S(=O)(=O)Nc1ccc(N2CCN(S(C)(=O)=O)CC2)cc1 | -5 | -15 | -1 | 12 | -12 | 34*
COC(=O)CCCCC(=O)OC | 5 | -5 | 1 | -16 | 18 | 6
CC(=O)c1ccc(-c2ccc(C(=O)N3CCC(C(N)=O)CC3)o2)cc1 | -2 | -8 | -4 | -7 | 5 | 5
C[N+]1(CC2COC3(CCCCC3)O2)CCCC1 (stereo unspecified) | -8 | -5 | -7 | 13 | -15 | 8
CCN1C(=O)/C(=C\N2CCCCCC2)SC1=S | -4 | -22 | -6 | 99* | -23 | 32*
CC1CCN(CCCCOc2cccc(C(C)C)c2)CC1 | -5 | -21 | -8 | 70* | -31 | 21
O=Cc1ccc(-n2cncn2)cc1 | -5 | -5 | -1 | -6 | 9 | 18
CCC(=O)c1ccc(OC(=O)N2CCOCC2)cc1 | -3 | 2 | 1 | -18 | 11 | 2
Cc1cc(NC(=O)CS(=O)(=O)c2cn(Cc3cccc(F)c3)c3ccccc23)no1 | 17* | -26 | -11 | -9 | 20 | 0
CN(CCO)c1cccc2c1S(=O)(=O)N[C@H](Cc1ccccc1)CO2 | . | 5 | 2 | . | . | -9
COc1ccc(C(=O)NC(C)c2nnc(SCC(=O)NC3CCCC3)n2C)cc1 (stereo unspecified) | -3 | -5 | 0 | 4 | 0 | 13
Cc1onc(-c2c(F)cccc2Cl)c1C(=O)Oc1ccccc1 | -10 | -13 | -6 | 14 | -14 | 3
COc1cc(CCCN2C(N)=NC[C@H]2Cc2ccc(O)cc2)cc(OC)c1OC | -8 | 18* | -2 | 2 | 8 | -7
CN1CCC(Oc2ccccc2Sc2ccc(C(F)(F)F)cc2)CC1 | -10 | -20 | -9 | 64* | -24 | 14
CCOc1ccc(/C=C/C(O)=C2/C(=O)NC3(C)CC2c2ccccc2O3)cc1OC (stereo unspecified) | 0 | -21 | 0 | 44* | -15 | 23
CCCCCCCCn1c2c(c(=N)c3ccccc31)CCC2 | -6 | -16 | -2 | 47* | -27 | 48*
CCN(CC(=O)Nc1ccc2c(c1)OCCO2)C(=O)/C=C/c1ccc(OC)cc1OC | -4 | -8 | -3 | 2 | 3 | 17
